The results in this text go back to ChEMBL document CHEMBL1150579, “Anti-lipid-peroxidative principles from Tournefortia sarmentosa” (J Nat Prod, 2002).

Assay [1] in a line: Antioxidant activity against Cu2+-induced lipid peroxidation in human plasma LDL preincubated for 1 hr before Cu2+ challenge relative to probucol. Type of assay: functional, cell-free. An outline of the steps: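 Same Cu2+-induced human LDL assay as above, with 1 h compound preincubation, 10 µM CuSO4 for 2 h at 37 °C, and conjugated dienes read at 232 nm. Probucol (10 µM, in 10% ethanol) was the positive control, with its potency set at 1.0. Relative potency = IC50(probucol)/IC50(compound).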

A short description of assay [2]: Antioxidant activity against Cu2+-induced lipid peroxidation in human plasma LDL preincubated for 1 hr before Cu2+ challenge. It counts as functional, cell-free. An outline of the steps: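 LDL from fasting plasma of healthy adult men not taking vitamin supplements. LDL was preincubated with compound at 37 °C for 1 h. Oxidation was started with CuSO4 (final 10 µM) and run for 2 h at 37 °C, shaken at 120 rpm. Conjugated dienes in the supernatant were read at 232 nm. IC50 is the concentration giving 50% inhibition of diene formation, taken from concentration curves.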

A word on the IC50: it is the midpoint of a concentration-inhibition curve. Low values mean inhibition by little substance, high ones a need for much substance. Compound `O=C(O)/C=C/c1ccc(O)c2c1C=Cc1cc(O)c(O)cc1O2` [TOURNEFOLIC ACID B] registered an Activity in assay [1] of 1.9. Inhibition in assay [2] was half-maximal at 2320 nM (IC50).

Take `CC(C)(Sc1cc(C(C)(C)C)c(O)c(C(C)(C)C)c1)Sc1cc(C(C)(C)C)c(O)c(C(C)(C)C)c1` [PROBUCOL]: the IC50 in assay [2] turned out to be 4300 nM.

In assay [1], `O=C(O)/C=C/c1ccc(O)c(O)c1/C=C/c1ccc(O)c(O)c1` [SALVIANOLIC ACID F] came in with an Activity of 0.8. Besides, in assay [2], the IC50 worked out at 5440 nM.

`O=C(/C=C/c1ccc(O)c(O)c1/C=C/c1ccc(O)c(O)c1)O[C@H](Cc1ccc(O)c(O)c1)C(=O)O` [SALVIANOLIC ACID A] returned an Activity in assay [1] of 7.3. This compound also showed an IC50 in assay [2] of 590 nM.

Consider `O=C(/C=C/c1ccc(O)c2c1[C@H](C(=O)O)[C@@H](c1ccc(O)c(O)c1)O2)O[C@H](Cc1ccc(O)c(O)c1)C(=O)O` [LITHOSPERMIC ACID], for which the Activity in assay [1] turned out to be 4.3. In assay [2], this compound gave an IC50 of 1000 nM.

Compound `O=C(/C=C/c1ccc(O)c(O)c1)O[C@H](Cc1ccc(O)c(O)c1)C(=O)O` [ROSMARINIC ACID] showed an Activity in assay [1] of 2.2. For the same compound, in assay [2], it took 1810 nM to reach half-maximal inhibition (IC50).

Turning to `CCOC(=O)/C=C/c1ccc(O)c2c1C=Cc1cc(O)c(O)cc1O2` [TOURNEFOLIC ACID B ETHYL ESTER], in assay [1], the Activity stood at 8.6. The same compound registered a half-inhibitory concentration (IC50) in assay [2] of 510 nM.

In turn, `O=Cc1ccc(O)c2oc(-c3ccc(O)c(O)c3)cc12` [TOURNEFOLAL] displayed an Activity in assay [1] of 1.09. Besides, the IC50 in assay [2] came to 4700 nM.

As to `O=C(/C=C/c1ccc(O)c2c1C=Cc1cc(O)c(O)cc1O2)O[C@H](Cc1ccc(O)c(O)c1)C(=O)O` [ISOSALVIANOLIC ACID C], the Activity in assay [1] stood at 1.6. Besides, the IC50 in assay [2] was 2720 nM.

On to `O=C(O)/C=C/c1ccc(O)c2oc(-c3ccc(O)c(O)c3)cc12` [TOURNEFOLIC ACID A], for which the Activity in assay [1] amounted to 1.1. For the same compound, the IC50 in assay [2] came to 4810 nM.
